Results from ChEMBL document CHEMBL3414496, “Synthesis and biological evaluation of novel 2-heteroarylimino-1,3-thiazolidin-4-ones as potential anti-tumor agents” (Eur J Med Chem, 2015).
Activity calls are given as the source filed them. No cut-off for these calls is given here.

Legend:
HT-29 [1] = assay: Induction of cell cycle arrest in human HT-29 cells assessed as accumulation at subG1 phase by propidium iodide staining based flow cytometry (reference value: 6.9 +/- 0.5%); assay type: functional
HT-29 [2] = assay: Induction of chromatin condensation in human HT-29 cells incubated for 2 days by DAPI staining based UV fluorescent microscopy; assay type: functional, cell-based
Outline: (§1)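 HT29 cells in 35 mm dishes treated over two days, fixed in 70% ethanol for 5 min and rinsed with PBS. Stained with 1 µM DAPI in PBS for 15 min and imaged by UV fluorescence microscopy for nuclear morphology.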

HT-29 [3] = assay: Inhibition of cell growth in human HT-29 cells assessed as mitotic index ratio in presence of 1 mM ascorbic acid (reference value: 1.12 +/- 0.03); assay type: functional
HT-29 [4] = assay: Reduction in cell growth of human HT-29 cells at cytotoxic IC50 level after 3 days by trypan blue dye exclusion assay; assay type: functional, cell-based
Outline: (§2)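 HT29 cells treated daily from 48 h after seeding, over three days with daily medium changes, in 0.1% (v/v) DMSO vehicle. Cells trypsinised, mixed 1:1 with 0.04% trypan blue, and living cells counted by haemocytometer under microscope. Mitotic index is treated count relative to DMSO control. Triplicate determinations, two independent experiments, mean ± S.E.M.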

SW-620 = assay: Cytotoxicity against human SW620 cells after 72 hrs by MTT assay; assay type: functional, cell-based; settings: SW-620, 72 h
Outline: (§3)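 Cells seeded at 10^4/well, exposed 24 h later to graded concentrations (0.01–100 µM) for 72 h at 37°C; MTT 0.5 mg/ml for 2 h, formazan dissolved in DMSO, absorbance at 570 nm. […] Colon lines in DMEM, breast lines in RPMI, both with 10% FCS.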

MCF7 = assay: Cytotoxicity against human MCF7 cells after 72 hrs by MTT assay; assay type: functional, cell-based; settings: MCF7, 72 h; outline: as §3
[5] = Cytotoxicity against human HCT116 cells after 72 hrs by MTT assay; assay type: functional, cell-based; settings: HCT-116, 72 h; outline: as §3
HT-29 [6] = assay: Induction of cell cycle arrest in human HT-29 cells assessed as accumulation at S phase by propidium iodide staining based flow cytometry (reference value: 23.9 +/- 0.3%); assay type: functional
HT-29 [7] = assay: Reduction in cell viability of human HT-29 cells assessed as reduction in living cell level at cytotoxic IC50 level after 24 to 48 hrs by DCF-DA and propidium iodide staining based flow cytometry; assay type: functional
Outline: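 HT29 cells treated two days after seeding, then loaded together with 50 µM DCF-DA and 25 µg/mL propidium iodide for 15 min at 37°C. Cells trypsinised, washed and resuspended in PBS; 30 000 cells per sample read by flow cytometry (FL-1, FL-3). Viable cells (PI-negative, DCF-positive) given as % of total events. Triplicates, two independent experiments.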

HT-29 [8] = assay: Inhibition of cell growth in human HT-29 cells assessed as mitotic index ratio in absence of 1 mM ascorbic acid (reference value: 1); assay type: functional; outline: as §2
HT-29 [9] = assay: Induction of redox status changes in human HT-29 cells assessed as RNS content by DHR123 staining based fluorescence assay (reference value: 100%); assay type: functional
Outline: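 HT29 cells treated two days after seeding, then loaded with 25 µM DHR for 20 min at 37°C. Cells trypsinized and resuspended in PBS, and 30 000 cells/sample read by flow cytometry (FL-1). Expressed as % of DMSO controls. Triplicates from three independent experiments.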

HT-29 [10] = assay: Induction of redox status changes in human HT-29 cells assessed as GSH content by fluorescence based microtiter plate method (reference value: 100%); assay type: functional
Outline: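 HT29 cells exposed 48 h after seeding for 24 h, then extracted into ice-cold 10% perchloric acid with 2 mM EDTA and spun at 15 000 g. GSH in the supernatant measured by a fluorescence microtiter plate method; pellet protein measured by modified Lowry. Values in nmol GSH/mg protein, shown as % of DMSO controls. Triplicates from three experiments.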

HT-29 [11] = assay: Induction of nuclear fragmentation in human HT-29 cells incubated for 2 days by DAPI staining based UV fluorescent microscopy; assay type: functional, cell-based; outline: as §1
HT-29 [12] = assay: Induction of redox status changes in human HT-29 cells assessed as RNS content by DAF-2DA staining based fluorescence assay (reference value: 100%); assay type: functional
Outline: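 HT29 cells treated two days after seeding, then loaded with 1 µM DAF-2DA for 30 min at 37°C. Cells trypsinized and resuspended in PBS, and 30 000 cells/sample measured by flow cytometry (FL-1). Expressed as % of DMSO-treated cells. Triplicates from three independent experiments.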

HT-29 [13] = assay: Induction of autophagy in human HT-29 cells assessed as increase in beclin-1 protein expression by Western blotting method; assay type: functional, cell-based
Outline: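 HT29 cells in flasks treated over two days. Total protein homogenates immunoblotted with anti-beclin-1 (1:500), with GAPDH as loading control.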

HT-29 [14] = assay: Induction of autophagy in human HT-29 cells assessed as increase in acidic vesicles by acridine orange staining based flow cytometry; assay type: functional, cell-based
Outline: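 HT29 cells treated for two days with daily medium changes, stained with 1 µg/ml acridine orange for 15 min, then trypsinized and suspended in PBS. FL-3 fluorescence read by flow cytometry on 30 000 cells/sample and expressed in arbitrary units relative to DMSO-treated cells. Triplicates from three independent experiments.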

HT-29 [15] = assay: Induction of redox status changes in human HT-29 cells assessed as ROS content in absence of 1 mM ascorbic acid by DCF-DA staining based fluorescence assay (reference value: 100%)
HT-29 [16] = assay: Induction of Nrf2 expression in human HT-29 cells nuclei homogenates over 1 to 6 hrs by Western blotting method; assay type: functional, cell-based
Outline: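 HT29 cells treated and fractionated, and nuclear homogenates immunoblotted with anti-Nrf2 (1:500) after SDS-PAGE and nitrocellulose transfer. Primary antibody overnight at 4°C, HRP secondary and chemiluminescence. Blots stripped and reprobed for GAPDH (1:10 000) for normalization, with the DMSO ratio set to 1.00. Representative of three independent experiments.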

HT-29 [17] = assay: Induction of mitochondrial membrane potential loss in human HT-29 cells incubated for 2 days by JC1 staining based UV fluorescent microscopy; assay type: functional, cell-based
Outline: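 HT29 cells in dishes exposed to test agents, then 1 µM JC-1 added to the medium for 15 min at 37°C. Cells washed with warm PBS and imaged by fluorescence microscopy for J-aggregates (red channel). 50 µM CCCP for 15 min served as depolarization control.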

HT-29 [18] = assay: Cytotoxicity against human HT-29 cells after 72 hrs by MTT assay; assay type: functional, cell-based; settings: HT-29, 72 h; outline: as §3
MDA-MB-231 = assay: Cytotoxicity against human MDA-MB-231 cells after 72 hrs by MTT assay; assay type: functional, cell-based; settings: MDA-MB-231, 72 h; outline: as §3
HT-29 [19] = assay: Growth inhibition of human HT-29 cells at cytotoxic IC50 level after 3 days by trypan blue dye exclusion assay; assay type: functional
Outline: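 HT29 cells treated 48 h after seeding, dosed daily with daily medium change over three days; drug diluted in DMSO, controls 0.1% (v/v) DMSO. Cells trypsinized, mixed 1:1 with 0.04% trypan blue, live cells counted by hematimeter. Reported as mitotic index (treated/DMSO count); triplicates from two independent experiments.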

HT-29 [20] = assay: Induction of redox status changes in human HT-29 cells assessed as ROS content in presence of 1 mM ascorbic acid by DCF-DA staining based fluorescence assay (reference value: 65.7 +/- 4.7%)

Cc1ccc(/C=C2\S/C(=N\c3csc(-c4ccc(Cl)cc4)c3)NC2=O)cc1
Activity (HT-29 [1]): 21.5%
Activity (HT-29 [2]): Active
Ratio (HT-29 [3]): 0.02
inhibition (HT-29 [4]): Active
IC50 (SW-620): 1500 nM
IC50 (MCF7): 900 nM
IC50 [5]: 1000 nM
Activity (HT-29 [6]): 14.8%
inhibition (HT-29 [7]): Active
Ratio (HT-29 [8]): 0.02
Activity (HT-29 [9]): 95%
Activity (HT-29 [10]): 73.9%
Activity (HT-29 [11]): Active
Activity (HT-29 [12]): 155%
Activity (HT-29 [13]): Active
Activity (HT-29 [14]): Active
Activity (HT-29 [15]): 172%
Activity (HT-29 [16]): inactive
Activity (HT-29 [17]): Active
IC50 (HT-29 [18]): 6400 nM
IC50 (MDA-MB-231): 900 nM
growth inhibition (GI) (HT-29 [19]): 90%
Activity (HT-29 [20]): 102.5%

COc1ccc(/C=C2\S/C(=N\c3csc(-c4ccc(Cl)cc4)c3)NC2=O)cc1OC
Activity (HT-29 [1]): 20.6%
Activity (HT-29 [2]): Active
Ratio (HT-29 [3]): 0.04
inhibition (HT-29 [4]): Active
IC50 (SW-620): > 50000 nM
IC50 (MCF7): 7600 nM
IC50 [5]: 1700 nM
Activity (HT-29 [6]): 11.3%
inhibition (HT-29 [7]): Active
Ratio (HT-29 [8]): 0.04
Activity (HT-29 [9]): 83.6%
Activity (HT-29 [10]): 108.1%
Activity (HT-29 [11]): Active
Activity (HT-29 [12]): 116.3%
Activity (HT-29 [13]): Active
Activity (HT-29 [14]): Active
Activity (HT-29 [15]): 141.6%
Activity (HT-29 [17]): Active
IC50 (HT-29 [18]): 10900 nM
IC50 (MDA-MB-231): 1900 nM
growth inhibition (GI) (HT-29 [19]): 90%
Activity (HT-29 [20]): 112.1%

COc1ccc(/C=C2\S/C(=N\c3csc(-c4ccc(Cl)cc4)c3)NC2=O)cc1
Activity (HT-29 [1]): 21.6%
Activity (HT-29 [2]): Active
Ratio (HT-29 [3]): 0.03
inhibition (HT-29 [4]): Active
IC50 (SW-620): 28100 nM
IC50 (MCF7): 1000 nM
IC50 [5]: 1300 nM
Activity (HT-29 [6]): 18.2%
inhibition (HT-29 [7]): Active
Ratio (HT-29 [8]): 0.03
Activity (HT-29 [9]): 85.9%
Activity (HT-29 [10]): 88.8%
Activity (HT-29 [11]): Active
Activity (HT-29 [12]): 169.7%
Activity (HT-29 [13]): Active
Activity (HT-29 [14]): Active
Activity (HT-29 [15]): 123.1%
Activity (HT-29 [16]): inactive
Activity (HT-29 [17]): Active
IC50 (HT-29 [18]): 3800 nM
IC50 (MDA-MB-231): 1200 nM
growth inhibition (GI) (HT-29 [19]): 90%
Activity (HT-29 [20]): 97%

CN(C)c1ccc(/C=C2\S/C(=N\c3csc(-c4ccc(Cl)cc4)c3)NC2=O)cc1
Activity (HT-29 [1]): 29%
Activity (HT-29 [2]): Active
Ratio (HT-29 [3]): 0.02
inhibition (HT-29 [4]): Active
IC50 (SW-620): 800 nM
IC50 (MCF7): 400 nM
IC50 [5]: 500 nM
Activity (HT-29 [6]): 14.8%
inhibition (HT-29 [7]): Active
Ratio (HT-29 [8]): 0.02
Activity (HT-29 [9]): 80.1%
Activity (HT-29 [10]): 84.6%
Activity (HT-29 [11]): Active
Activity (HT-29 [12]): 294.4%
Activity (HT-29 [13]): Active
Activity (HT-29 [14]): Active
Activity (HT-29 [15]): 177.8%
Activity (HT-29 [16]): inactive
Activity (HT-29 [17]): Active
IC50 (HT-29 [18]): 1500 nM
IC50 (MDA-MB-231): 800 nM
growth inhibition (GI) (HT-29 [19]): 90%
Activity (HT-29 [20]): 133.6%

COc1ccc(/C=C2\S/C(=N\c3nc(-c4ccc(Cl)cc4)cs3)NC2=O)cc1
Activity (HT-29 [2]): Active
IC50 (SW-620): 50 nM
IC50 (MCF7): 100 nM
IC50 [5]: 400 nM
Activity (HT-29 [9]): 80.9%
Activity (HT-29 [10]): 117%
Activity (HT-29 [11]): Active
Activity (HT-29 [12]): 103.3%
Activity (HT-29 [13]): Active
Activity (HT-29 [14]): Active
Activity (HT-29 [16]): inactive
Activity (HT-29 [17]): Active
IC50 (HT-29 [18]): 400 nM
IC50 (MDA-MB-231): 300 nM
growth inhibition (GI) (HT-29 [19]): <25%

CN(C)c1ccc(/C=C2\S/C(=N\c3nc(-c4ccc(Cl)cc4)cs3)NC2=O)cc1
Activity (HT-29 [2]): Active
IC50 (SW-620): 200 nM
IC50 (MCF7): 100 nM
IC50 [5]: 200 nM
Ratio (HT-29 [8]): 0.13
Activity (HT-29 [9]): 157.6%
Activity (HT-29 [10]): 109.1%
Activity (HT-29 [11]): Active
Activity (HT-29 [12]): 144.4%
Activity (HT-29 [13]): Active
Activity (HT-29 [14]): Active
Activity (HT-29 [15]): 252.5%
Activity (HT-29 [16]): inactive
Activity (HT-29 [17]): Active
IC50 (HT-29 [18]): 500 nM
IC50 (MDA-MB-231): 300 nM
growth inhibition (GI) (HT-29 [19]): <25%
